# A selection: hits, their analogues and other compounds. The true share with any hit is near 3.1%.
# HCV core dimer – HCV core protein dimerization inhibition; AID 1899; 300,000 tested, 0.33% active; TR-FRET GST/Flag-core106 dimerization, 1536-well; inhibition, % at 5 µM;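 active = inhibition above the mean of all tested compounds plus 3 SD, set per screening campaign, cut at about 45% in these data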
#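 Assay system – GST-tagged and Flag-tagged HCV core protein residues 1-106 · Quantity – core106 proteins, GST 13.5 nM and Flag 17 nM · Benchmarks – unlabelled core106 and no-GST-core106 wells · Read-out basis – percent inhibition of core106 dimerization signal · Detection – time-resolved FRET, ex 340 nm, em 617 and 671 nm · Schedule – 4 h at 22.5 °C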
# HCV NS3 hel inh – inhibitors of Hepatitis C virus NS3 helicase. AID 1800. inhibition, % at 10.9 µM. NS3 helicase DNA unwinding, Cy5 molecular beacon fluorescence. 290,000 tested, 0.56% active;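 active = inhibition above the mean of all tested compounds plus 3 SD, set per campaign, cut at about 35% in these data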;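 also: 0% = DMSO wells and 100% = thioflavine S control wells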
#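 assay system = NS3 helicase fragment of HCV | buffer or medium = MOPS pH 6.5, MgCl2, DTT, Tween20, BSA | timing = 60 min unwinding reaction at 25 °C after ATP addition | signal = Cy5 beacon fluorescence read at start and 1 h | read-out basis = % inhibition of unwinding | control set = low DMSO, high thioflavine S at 110 µM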
# IMP-1 inh-1 – inhibitors of Pseudomonas aeruginosa IMP-1 metallo-beta-lactamase. purified IMP-1, nitrocefin hydrolysis, epi-absorbance fluorescence. inhibition, % at 5.6 µM. 290,000 tested, 0.45% active;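 active = inhibition above the mean plus 3 SD of all compounds in the same screening run, cut at about 4.5% in these data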;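 also: 0% = IMP-1 with DMSO and 100% = DMSO wells lacking enzyme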
#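 Assay system: purified recombinant IMP-1 beta-lactamase. Input: IMP-1 0.2 nM before substrate addition. Buffer or medium: Zinc- and detergent-supplemented HEPES buffer, pH 7.1. Schedule: 25 °C, 15 min preincubation, 25 min reaction. Signal: Epi-absorbance fluorescence, 480 nm excitation, 530 nm emission. Evaluation: percent inhibition from optical density relative to buffer-blank wells.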
# SUMO HTRF inh – blocks human SUMOylation mediated by UBC9; HTRF SUMOylation assay, SAE1/SAE2 + UBC9, in vitro; inhibition, % at 35 µM; 290,000 tested, 0.36% active; AID 2006; in the data active = inhibition above about 50%, passing the limit was not always enough
# Target sequence (P63279 whole entry, looked up): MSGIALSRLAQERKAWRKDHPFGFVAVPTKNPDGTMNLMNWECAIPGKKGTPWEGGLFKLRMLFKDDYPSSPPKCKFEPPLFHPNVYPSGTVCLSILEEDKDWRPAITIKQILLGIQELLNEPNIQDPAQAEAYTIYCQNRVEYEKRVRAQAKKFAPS
# PHOSPHO1 block – inhibitors of human PHOSPHO1 phosphatase | 290,000 tested, 1.1% active | AID 1565 | inhibition, % at 13.3 µM | recombinant PHOSPHO1, absorbance phosphatase assay; in the data active = inhibition above about 60%
# Target sequence (Q8TCT1 whole entry, looked up): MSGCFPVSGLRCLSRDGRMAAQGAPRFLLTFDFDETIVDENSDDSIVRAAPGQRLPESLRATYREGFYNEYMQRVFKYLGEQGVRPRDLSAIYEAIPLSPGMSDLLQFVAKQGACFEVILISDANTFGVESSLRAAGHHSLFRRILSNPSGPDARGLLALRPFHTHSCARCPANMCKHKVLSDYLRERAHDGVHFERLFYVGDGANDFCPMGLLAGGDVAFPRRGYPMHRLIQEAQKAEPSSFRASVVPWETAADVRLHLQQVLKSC
# VIM-2 inhibitor – inhibitors of Pseudomonas aeruginosa VIM-2 metallo-beta-lactamase | inhibition, % at 5.6 µM | 290,000 tested, 0.89% active | AID 1527 | purified VIM-2, nitrocefin hydrolysis, epi-absorbance fluorescence;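 active = inhibition above the mean of all tested compounds plus 3 SD, cutoff set per screening run, cut at about 7.5% in these data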;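 also: red hydrolysis product quenches plate fluorescence so inhibitors raise well fluorescence; 0% = enzyme with DMSO and 100% = DMSO without enzyme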
# IMP-1 inh-2 – selectivity counter-screen for VIM-2 inhibitors: IMP-1 metallo-beta-lactamase inhibitors | shares compounds with VIM-2 inhibitor | purified IMP-1, nitrocefin hydrolysis, epi-absorbance fluorescence | inhibition, % at 5.6 µM | 1,300 tested, under 10 active; call rule not given here;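 also: 0% = enzyme with vehicle and 100% = vehicle without enzyme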
# VIM-2 FRET inh – inhibits VIM-2 in FRET assay to exclude epi-absorbance artifacts | shares compounds with VIM-2 inhibitor | purified VIM-2, CCF2 FRET substrate hydrolysis | inhibition, % at 5.6 µM | 1,300 tested, 23% active | AID 1857;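 active = inhibition above the mean of all tested compounds plus 3 SD, cut at about 19% in these data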;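 also: 0% = VIM-2 plus DMSO and 100% = no enzyme wells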
# TEM-1 inh – blocks E. coli TEM-1 beta-lactamase in VIM-2 selectivity screen; inhibition, % at 5.6 µM; 1,300 tested, 3% active; AID 1866; shares compounds with VIM-2 inhibitor; Purified TEM-1, nitrocefin hydrolysis, epi-absorbance fluorescence;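 active = inhibition above that campaign's mean inhibition plus 3 SD, cut at about 0.46% in these data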;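 also: 0% = TEM-1 with DMSO and 100% = TEM-1 with 100 µM potassium clavulanate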
# Target sequence (P62593 whole entry, looked up): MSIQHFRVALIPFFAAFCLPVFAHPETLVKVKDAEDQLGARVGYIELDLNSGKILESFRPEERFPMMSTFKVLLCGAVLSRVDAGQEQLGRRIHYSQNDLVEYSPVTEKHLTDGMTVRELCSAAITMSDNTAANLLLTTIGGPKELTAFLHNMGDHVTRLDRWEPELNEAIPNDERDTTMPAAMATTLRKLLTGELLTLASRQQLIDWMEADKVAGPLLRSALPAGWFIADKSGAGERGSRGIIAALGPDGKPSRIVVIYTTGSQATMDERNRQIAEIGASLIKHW
# VIM-2 confirm 2 – confirmation of P. aeruginosa VIM-2 metallo-beta-lactamase inhibitors; shares compounds with VIM-2 inhibitor; purified VIM-2, nitrocefin hydrolysis, epi-absorbance; inhibition, % at 5.6 µM; 1,300 tested, 96% active; AID 2187;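 active = inhibition of the VIM-2 beta-lactamase enzyme above about 11% from the earlier first-round screen, limit read from the data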;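 also: 0% = VIM-2 with DMSO and 100% = buffer wells without enzyme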
# Starred values were filed as active, the others as inactive; · = not tested or not shown.
SMILES,HCV core dimer,HCV NS3 hel inh,IMP-1 inh-1,SUMO HTRF inh,PHOSPHO1 block,VIM-2 inhibitor,IMP-1 inh-2,VIM-2 FRET inh,TEM-1 inh,VIM-2 confirm 2
COc1ccc(OCC(O)CN2CCNCC2)cc1 (stereo unspecified),·,-5.6,2.9,5.8,34.3,0.8,·,·,·,·
O=C(O)C(c1ccccc1)N1C(=O)/C(=C\c2ccc(O)c(O)c2)SC1=S (stereo unspecified),-16.4,-9.6,-4.4,15.2,34.0,30.5*,-5.6,50.0*,-8.3,31.0*
COc1cccc(C(=O)N2CCN(Cc3ccccc3C(F)(F)F)CC2)c1,3.6,-7.0,-0.5,-4.6,24.5,-3.8,·,·,·,·
COc1ccc(C=O)c2[nH]c3c(Cl)ncnc3c12,·,9.1,-3.7,2.8,22.9,15.8*,-2.7,-6.9,-5.1,24.2*
CCc1ccc(NC(=O)Cn2ncc3c4ccccc4n(C)c3c2=O)cc1,11.2,-3.0,-1.3,48.3,31.5,-0.8,·,·,·,·
Cc1c(C)c2ccc(OCC(=O)N3CCC[C@@H]3C(=O)O)c(C)c2oc1=O,-1.3,-19.0,-4.0,10.9,23.9,41.1*,-3.2,63.7*,-10.6,48.5*
c1ccc(Cn2c3ccccc3c3nnc(SCCN4CCCCC4)nc32)cc1,6.6,-17.4,-2.4,22.2,28.5,27.1*,-3.8,1.2,-9.2,42.4*
CCCC(=O)Nc1nc(C)c(-c2csc(Nc3ccc(Cl)cc3)n2)s1,-5.7,11.3,-1.6,13.3,20.1,-4.9,·,·,·,·
C=CC[n+]1ccn(-c2nc3ccccc3nc2[N-]S(=O)(=O)c2cccs2)c1,9.3,33.4,-4.2,13.0,-2.6,21.9*,-2.4,8.8,-5.8,16.5*
CCSC1=C(C#N)C(c2ccc3c(c2)OCO3)C2=C(CCCC2=O)N1 (stereo unspecified),-6.6,11.1,-4.5,22.3,5.7,-0.4,·,·,·,·
Cc1cc(C)c2c(c1)c1nnc(SCCN3CCOCC3)nc1n2C,·,-2.4,-3.1,6.4,14.1,23.4*,-2.4,2.6,-4.7,30.7*
Cc1sc2ncnc(NC(C)C(=O)O)c2c1C (stereo unspecified),-1.0,-6.7,-0.4,7.5,39.5,-0.9,·,·,·,·
CN(C)CCNc1ccc(-c2nn(C)c(=O)c3ccccc23)cc1[N+](=O)[O-],-1.6,-8.2,-4.1,6.3,45.4,79.5*,-1.8,0.0,-5.5,82.8*
O=C1CCCC(=O)C1CS(=O)(=O)c1ccccc1,-1.6,0.1,-1.6,6.7,-7.2,-1.1,·,·,·,·
COc1cc(CNCc2ccccn2)ccc1OCc1cccc(Cl)c1,-1.7,-39.2,-2.4,19.3,-13.5,12.2*,-2.8,-23.8,-4.8,29.1*
CCOC(=O)C1ON2CCCCC2C1(O)C(F)(F)F (stereo unspecified),-3.6,-7.4,-3.4,5.9,24.5,0.1,·,·,·,·
COc1ccc(-c2cc(-c3n[nH]c(=S)n3-c3cc(OC)ccc3OC)[nH]n2)cc1,8.0,14.6,-2.2,-18.3,2.4,-3.4,·,·,·,·
CCN(C(=O)CN1CCOCC1)c1c(N)n(Cc2ccccc2)c(=O)[nH]c1=O,-0.7,0.4,-1.5,4.4,10.8,-0.4,·,·,·,·
COc1ccc(OC)c(S(=O)(=O)N2CCC(C(=O)N(C)Cc3ccccc3)CC2)c1,1.9,-18.1,-2.1,-9.5,36.8,-0.1,·,·,·,·
Cc1ccc(O)c(C=Nc2cc(C)ccc2O)c1,-12.7,28.0,-0.3,17.8,11.7,0.8,·,·,·,·
CC1CCCCC1n1c(-c2cccnc2)n[nH]c1=S (stereo unspecified),-2.6,-2.1,-2.5,5.4,-96.0,19.1*,-2.6,49.3*,-6.7,31.7*
O=c1cc(CN2CCN(CCO)CC2)c2cc3c(cc2o1)CCC3,-4.1,-0.6,-2.6,15.0,-4.2,16.5*,-2.7,0.3,-6.5,32.6*
Cc1ccc(S(=O)(=O)N(CC(=O)Nc2ccccc2C(=O)O)c2ccccc2)cc1,9.9,8.2,-3.7,3.4,27.4,-5.5,·,·,·,·
S=c1[nH]nc(C2CCCCC2)n1/N=C/c1ccccc1Br,1.9,0.5,-2.9,0.6,-29.7,-1.6,·,·,·,·
CCCC[n+]1ccn(-c2nc3ccccc3nc2[N-]S(=O)(=O)c2cccs2)c1,3.1,26.1,-4.6,11.8,76.8*,18.6*,-3.2,9.7,-6.5,21.0*
SMILES,HCV core dimer,HCV NS3 hel inh,IMP-1 inh-1,SUMO HTRF inh,PHOSPHO1 block,VIM-2 inhibitor,IMP-1 inh-2,VIM-2 FRET inh,TEM-1 inh,VIM-2 confirm 2
Cn1nc(-c2ccc(NCCO)c([N+](=O)[O-])c2)c2ccccc2c1=O,2.4,1.7,-2.8,-13.2,17.9,16.0*,-4.3,3.4,-8.2,44.6*
CCOc1ccc(-c2nnc(-c3ccncc3)o2)cc1OCC,-2.5,2.9,-1.0,15.5,32.3,23.8*,-2.7,-4.2,-3.8,31.2*
C[N+]1(CC(=O)NNc2c3ccccc3nc3ccccc23)CCOCC1,-17.1,9.2,-3.8,-7.9,48.4,21.4*,-5.4,3.2,-10.3,32.8*
c1cn(CCCNc2ncnc3sc4c(c23)CCC4)cn1,3.1,-9.6,-2.4,32.4,-10.8,28.2*,-3.3,-10.1,-8.4,55.9*
COc1ccccc1OCCCOc1ccc(/C=C2\SC(=O)NC2=O)cc1OC,18.0,24.8,-2.4,17.5,13.9,-2.2,·,·,·,·
CCOC(=O)Cn1cnc2c(nnn2-c2ccc(F)cc2)c1=O,-19.7,7.1,-2.4,-2.8,20.2,-3.5,·,·,·,·
O=c1[nH]c(CN2CCN(c3ccc(F)cc3)CC2)nc2ccccc12,-1.4,-1.8,-4.3,1.2,37.3,55.5*,-4.2,-2.1,-7.0,-0.5
Brc1cccc(OCCCCN2CCCCC2)c1,-12.5,-2.4,-0.6,6.1,13.5,-1.8,·,·,·,·
COc1ccc(-c2cc(C(=O)OCc3ccccn3)c3ccccc3n2)cc1,-1.1,-21.3,0.2,22.9,22.0,-0.8,·,·,·,·
COc1ccc(CCn2c(=N)c(C(=O)NCCN3CCOCC3)cc3c(=O)n4cccc(C)c4nc32)cc1OC,1.9,-17.8,-2.6,-6.2,23.5,19.4*,-2.8,0.1,-5.7,27.1*
COC(=O)[C@H](CCSC)NC(=O)Nc1cccc(Br)c1,3.6,-5.0,-2.8,13.4,28.5,-3.9,·,·,·,·
